Data taken from ChEMBL document CHEMBL4177770, “Discovery of MK-6169, a Potent Pan-Genotype Hepatitis C Virus NS5A Inhibitor with Optimized Activity against Common Resistance-Associated Substitutions” (J Med Chem, 2018).

Key:
[1] = Cmax in Wistar Han rat at 100 mg/kg, po by LC/MS method; format: ADME, organism-based; parameters: dose 100 mg/kg, route oral; conditions: in vivo
In short: (§1)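 Single rising oral dose study in fed male Wistar Han rats, dosed PO in 10% TWEEN at the indicated doses. Plasma was obtained by centrifuging the blood, and compound levels were determined by LC/MS.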

[2] = Resistance ratio of EC90 for NS5A L31V mutant in HCV genotype 4a infected in HuH7 replicon cells to EC90 for NS5A in HCV genotype 1a infected in HuH7 replicon cells; format: cell-based
[3] = biological target: T1, Nonstructural protein 5A (Hepatitis C virus) (UniProt Q5L478); assay: Inhibition of NS5A L31V mutant in HCV genotype 1a infected in HuH7 replicon cells assessed as decrease in viral replication after 3 days by RT-PCR method; format: cell-based; conditions: Hepatitis C virus subtype 1a
T1 sequence (whole entry): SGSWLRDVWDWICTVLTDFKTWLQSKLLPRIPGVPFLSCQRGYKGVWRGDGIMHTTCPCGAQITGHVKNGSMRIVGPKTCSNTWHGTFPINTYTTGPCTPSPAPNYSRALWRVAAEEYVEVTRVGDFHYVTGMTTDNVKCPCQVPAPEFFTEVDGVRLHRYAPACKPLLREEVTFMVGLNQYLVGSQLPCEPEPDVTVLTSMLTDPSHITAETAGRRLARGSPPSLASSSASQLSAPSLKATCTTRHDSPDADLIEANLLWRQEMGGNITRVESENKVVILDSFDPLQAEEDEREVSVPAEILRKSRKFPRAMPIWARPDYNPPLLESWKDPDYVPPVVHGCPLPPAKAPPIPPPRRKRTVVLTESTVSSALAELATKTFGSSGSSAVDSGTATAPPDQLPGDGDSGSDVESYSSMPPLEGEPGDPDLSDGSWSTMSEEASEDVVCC

[4] = Resistance ratio of EC90 for NS5A in HCV genotype 2a infected in HuH7 replicon cells to EC90 for NS5A in HCV genotype 1a infected in HuH7 replicon cells; format: cell-based
[5] = Tmax in Wistar Han rat at 10 mg/kg, po by LC/MS method; format: ADME, organism-based; conditions: in vivo
In short: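 Male Wistar Han rats, two per dosing group, dosed orally at 10 mg/kg in 10% TWEEN. Plasma was separated from collected blood by centrifugation and analysed by LC/MS.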

[6] = biological target: T1, Nonstructural protein 5A (Hepatitis C virus); assay: Inhibition of NS5A in HCV genotype 1b infected in HuH7 replicon cells assessed as decrease in viral replication after 3 days by RT-PCR method; format: cell-based; conditions: Hepatitis C virus subtype 1b
[7] = biological target: T1, Nonstructural protein 5A (Hepatitis C virus); assay: Inhibition of NS5A in HCV genotype 2a infected in HuH7 replicon cells assessed as decrease in viral replication after 3 days by RT-PCR method; format: cell-based; conditions: Hepatitis C virus subtype 2a
[8] = Resistance ratio of EC90 for NS5A M31V mutant in HCV genotype 2b infected in HuH7 replicon cells to EC90 for NS5A in HCV genotype 1a infected in HuH7 replicon cells; format: cell-based
[9] = tested on: Nonstructural protein 5A (Hepatitis C virus), Q5L478 [UNDEFINED MUTATION]; assay: Inhibition of NS5A L31M/Y93C double mutant in HCV genotype 1a infected in HuH7 replicon cells assessed as decrease in viral replication after 3 days by RT-PCR method; format: cell-based; conditions: Hepatitis C virus subtype 1a
[10] = Oral bioavailability in Beagle dog at 5 mg/kg by LC/MS method; format: ADME, organism-based, Canis lupus familiaris; conditions: in vivo
In short: (§2)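 Beagle dogs, two animals per dosing group. Oral dose was given in 10% TWEEN. Blood was collected and spun to plasma, and plasma compound levels were measured by LC/MS.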

[11] = AUC in Wistar Han rat at 100 mg/kg, po by LC/MS method; format: ADME, organism-based; conditions: in vivo; in short: as §1
[12] = Resistance ratio of EC90 for NS5A L31F mutant in HCV genotype 3a infected in HuH7 replicon cells to EC90 for NS5A in HCV genotype 1a infected in HuH7 replicon cells; format: cell-based
[13] = Resistance ratio of EC90 for NS5A A146S mutant in HCV genotype 2b infected in HuH7 replicon cells to EC90 for NS5A in HCV genotype 1a infected in HuH7 replicon cells; format: cell-based
[14] = biological target: T1, Nonstructural protein 5A (Hepatitis C virus); assay: Inhibition of NS5A F28L mutant in HCV genotype 2a infected in HuH7 replicon cells assessed as decrease in viral replication after 3 days by RT-PCR method; format: cell-based; conditions: Hepatitis C virus subtype 2a
[15] = tested on: Hepatitis C virus subtype 1a; assay: Resistance ratio of EC90 for NS5A A92P mutant in HCV genotype 1a infected in HuH7 replicon cells to EC90 for NS5A in HCV genotype 1a infected in HuH7 replicon cells; format: cell-based
[16] = biological target: T1, Nonstructural protein 5A (Hepatitis C virus); assay: Inhibition of NS5A L31M mutant in HCV genotype 2a infected in HuH7 replicon cells assessed as decrease in viral replication after 3 days by RT-PCR method; format: cell-based; conditions: Hepatitis C virus subtype 2a
[17] = biological target: T1, Nonstructural protein 5A (Hepatitis C virus); assay: Inhibition of NS5A A92K mutant in HCV genotype 1b infected in HuH7 replicon cells assessed as decrease in viral replication after 3 days by RT-PCR method; format: cell-based; conditions: Hepatitis C virus subtype 1b
[18] = AUC in Beagle dog at 5 mg/kg, po by LC/MS method; format: ADME, organism-based, Canis lupus familiaris; conditions: in vivo; in short: as §2

Molecule `COC(=O)N[C@H](C(=O)N1CCC[C@H]1c1ncc(-c2cc(F)c3c(c2)O[C@@H](c2ccc(C4CC4)s2)n2c-3cc3cc(-c4cnc([C@@H]5CCCN5C(=O)[C@@H](NC(=O)OC)[C@@H]5CCOC(C)(C)C5)[nH]4)ccc32)[nH]1)C(C)C` has a Cmax [1] of 760 nM, a Ratio [2] of 2 and an EC90 [3] of 4.3 pM. The Ratio [4] was < 1, the Tmax [5] was 3 h and the EC90 [6] was 4.4 pM. It also gave an EC90 [7] of 2.7 pM, a Ratio [8] of 5 and an EC90 [9] of 180 pM. For the same molecule, the bioavailability [10] was 14.9%, the AUC [11] was 7.82 µM·h and the Ratio [12] was 69. For the same molecule, the Ratio [13] was 1, the EC90 [14] was 0.5 pM and the Ratio [15] was < 1. It also gave an EC90 [16] of 25 pM, an EC90 [17] of 26 pM and an AUC [18] of 4.19 µM·h.
